{"source": "ChEMBL document CHEMBL1158703", "about": "“Psychopharmacological profile of the alkaloid psychollatine as a 5HT2A/C serotonin modulator” (2005)", "key": {"Mus musculus [1]": {"tested_on": "Mus musculus", "assay": "Anxiolytic activity against CF1 mouse assessed as increase in latency to enter in the dark compartment 7.5 mg/kg for 5 mins", "assay_type": "functional, organism-based", "design": "dose 7.5 mg/kg", "summary_of_the_method": "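Light/dark box with a black, room-lit small compartment and a white large compartment lit at 400 lx. Male CF1 mice were acclimated at least 1 h under dim red light and dosed i.p. 30 min before testing. Recorded were latency to first entry and time spent in the light area. Values are mean ± SEM (N = 19-22), analysed by one-way ANOVA then SNK.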"}, "Mus musculus [2]": {"tested_on": "Mus musculus", "assay": "Anxiolytic activity against CF1 mouse assessed as suppression of oxotremorine-treated tremors at 10 mg/kg", "assay_type": "functional, organism-based", "design": "dose 10 mg/kg", "summary_of_the_method": "(§1)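 Male CF1 mice were given the test drug i.p. in saline 30 min before oxotremorine 0.5 mg/kg. Each mouse was then placed alone in an acrylic cage for observation of tremor. Values are median (interquartile range), analysed by Kruskal–Wallis then Mann–Whitney U against saline + oxotremorine.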"}, "Mus musculus [3]": {"tested_on": "Mus musculus", "assay": "Anxiolytic activity against CF1 mouse assessed as suppression of oxotremorine-treated tremors at 30 mg/kg", "assay_type": "functional, organism-based", "design": "dose 30 mg/kg", "summary_of_the_method": "as §1"}, "Mus musculus [4]": {"tested_on": "Mus musculus", "assay": "Anxiolytic activity against CF1 mouse assessed as increase in number of crossings at 7.5 mg/kg after 30 mins in presence of ritanserin by hole-board assay", "assay_type": "functional, organism-based", "design": "dose 7.5 mg/kg", "summary_of_the_method": "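Male CF1 mice received ritanserin 2 mg/kg i.p. in 10% DMSO 30 min before the test drug at 7.5 mg/kg i.p. The 5 min hole-board session began 30 min later, counting head-dips, crossings and rearings. Values are mean ± SEM (N = 8-14), analysed by ANOVA/SNK.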"}, "Mus musculus [5]": {"tested_on": "Mus musculus", "assay": "Anxiolytic activity against CF1 mouse assessed as increase in latency to enter in the dark compartment 7.5 mg/kg in presence of ritanserin for 5 mins", "assay_type": "functional, organism-based", "design": "dose 7.5 mg/kg", "summary_of_the_method": "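Male CF1 mice received ritanserin 2 mg/kg i.p. (in 10% DMSO) 30 min before the test drug at 7.5 mg/kg i.p. The light/dark test followed 30 min later, scoring latency to first entry and time in the light compartment. Values are mean ± SEM (N = 8-10), analysed by one-way ANOVA/SNK.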"}, "Mus musculus [6]": {"tested_on": "Mus musculus", "assay": "Effect on locomotory activity in CF1 mouse assessed as change in spontaneous activity at 3 to 30 mg/kg", "assay_type": "functional, organism-based", "summary_of_the_method": "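Mice were habituated singly for 10 min in photocell activity cages and then dosed i.p. Diazepam was given in 10% propylene glycol. After 30 min, crossings were recorded for 15 min. n = 10–16, ANOVA then SNK.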"}, "Mus musculus [7]": {"tested_on": "Mus musculus", "assay": "Effect on locomotory activity in CF1 mouse assessed as reduction in spontaneous activity at 100 mg/kg", "assay_type": "functional, organism-based", "design": "dose 100 mg/kg", "summary_of_the_method": "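Male CF1 mice were habituated 10 min in photocell activity cages, then dosed i.p. (n = 10-16). Thirty minutes later crossings were recorded over 15 min. Values are mean ± SEM, analysed by one-way ANOVA then SNK.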"}, "Mus musculus [8]": {"tested_on": "Mus musculus", "assay": "Effect on short term memory of CF1 mouse assessed as reduction in latency during aquisition at 100 mg/kg by passive avoidance test", "assay_type": "functional", "summary_of_the_method": "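Step-down inhibitory avoidance in male CF1 mice with i.p. dosing 30 min before training. Stepping down during training gave a 0.3 mA scrambled foot shock for 15 s. The latency to step down during training was recorded, with no exclusion criterion applied. N = 20 per group; values are median (interquartile range).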"}, "Mus musculus [9]": {"tested_on": "Mus musculus", "assay": "Anxiolytic activity against CF1 mouse assessed as suppression of oxotremorine-treated tremors at 7.5 mg/kg", "assay_type": "functional, organism-based", "design": "dose 7.5 mg/kg", "summary_of_the_method": "as §1"}, "Mus musculus [10]": {"tested_on": "Mus musculus", "assay": "Anxiolytic activity against CF1 mouse assessed as suppression of oxotremorine-treated tremors at 100 mg/kg", "assay_type": "functional, organism-based", "design": "dose 100 mg/kg", "summary_of_the_method": "as §1"}, "Mus musculus [11]": {"tested_on": "Mus musculus", "assay": "Antidepressant activity in CF1 mouse assessed as decrease in duration of immobility at 7.5 mg/kg during final 4 mins of the 6 mins session by forced swimming test", "assay_type": "functional", "summary_of_the_method": "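Male adult CF1 mice given i.p. doses in saline (pH 7.0), N = 10. Each mouse swam 6 min in a 30 cm-diameter cylinder holding 20 cm of water at 25 ± 1 °C. Immobility was timed over the last 4 min. Values are mean ± SEM, analysed by ANOVA against saline.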"}}, "note": "Active and inactive are the calls of the source.", "data": [{"smiles": "COC(=O)C1=CO[C@@H](O[C@H]2O[C@H](CO)[C@@H](O)[C@H](O)[C@H]2O)[C@@H]2C([C@@H]3NCCc4c3[nH]c3ccccc43)=CC[C@H]12", "note": "[PSYCHOLLATINE]", "values": [{"measurement": "Activity", "setting": "Mus musculus [1]", "result": "Active"}, {"measurement": "Activity", "setting": "Mus musculus [2]", "result": "Active"}, {"measurement": "Activity", "setting": "Mus musculus [3]", "result": "Active"}, {"measurement": "Activity", "setting": "Mus musculus [4]", "result": "inactive"}, {"measurement": "Activity", "setting": "Mus musculus [5]", "result": "inactive"}, {"measurement": "Activity", "setting": "Mus musculus [6]", "result": "inactive"}, {"measurement": "Activity", "setting": "Mus musculus [7]", "result": "Active"}, {"measurement": "Activity", "setting": "Mus musculus [8]", "result": 6.8, "unit": "s"}, {"measurement": "Activity", "setting": "Mus musculus [9]", "result": "Active"}, {"measurement": "Activity", "setting": "Mus musculus [10]", "result": "Active"}, {"measurement": "Activity", "setting": "Mus musculus [11]", "result": 56.41, "unit": "s"}]}]}
